# Source: PubChem BioAssay (several laboratories)
# The sample as a whole holds a higher share of hits than the screen did.
# T cruzi inh: blocks replication of Trypanosoma cruzi | T. cruzi beta-gal in NIH3T3, luminescence, 90 h | inhibition, % (test concentration not listed) | 300,000 tested, 1.4% active | AID 1885;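 active means mean inhibition across valid replicates above about 55%, limit read from the data; inconclusive means mean below that limit but half or more replicates reach it; inactive means mean below it, under half of replicates reach it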;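 further: signal also drops with host cell toxicity which is not excluded here; higher percent means less beta-gal luminescence so fewer parasites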
#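 Material: NIH/3T3 host cells with β-galactosidase reporter T. cruzi; Input: 5,000 host fibroblasts per well; Medium: DMEM, 2% fetal bovine serum; Compound: 50 nL DMSO compound solution per well; Schedule: 3 h host attachment, then at least 90 h co-culture; Detection: luminescent β-galactosidase signal after 60 min lysis.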
# MPTP block: permeability transition pore inhibition. isolated mouse mitochondria, Ca2+ swelling absorbance, 30 min. inhibition, % at 10 µM. 360,000 tested, 1.4% active. AID 602449;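 active means inhibition of 50% or more, scaled per plate between neutral and stimulator controls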
# Lipid droplet: hepatic lipid droplet formation modulation. 240,000 tested, 0.4% active. inhibition, % at 6.5 µM. AID 1656. AML12 mouse hepatocytes, oleate lipid droplets, BODIPY imaging;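 active means lipid droplet intensity inhibited by at least 50%, with more than 500 cells counted; inconclusive means wells with under 300 cells, treated as cytotoxic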
#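 Assay system: AML12 hepatocytes (mouse); Probe or stimulus: oleic acid at 100 µM to induce lipid droplet formation; Dosing: compound at 6.5 µM only; Schedule: compound with oleate, overnight; Detection: fluorescence imaging, 20x objective, two fields per well; Measure: % inhibition of lipid droplet signal.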
# L major viab: inhibitors of Leishmania major promastigote growth. Leishmania major promastigotes, resazurin fluorescence viability. inhibition, % at 10 µM. 200,000 tested, 9% active. AID 1063; in the data active means inhibition above about 50%;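 further: promastigotes grown with compound for 44 hours at 28 °C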
# DTT redox prof: compounds producing H2O2 with reducing agent – biochemical, NIH compound library profiling, artefact control for MLSCN library redox annotation, primary screen; DTT-dependent redox cycling H2O2, phenol red/HRP absorbance; 100% = 100 µM peroxide control, 0% = buffer; activation, % at 10 µM; 200,000 tested, 0.03% active;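 active means activation of at least 50% relative to the plate's high and low controls in the primary single-dose screen; inactive means activation below 50%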;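 further: compound incubated with DTT at 0.8 mM final as the reducing agent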
# A number is an active result; . = inactive; ? = inconclusive; / = no result given.
SMILES,T cruzi inh,MPTP block,Lipid droplet,L major viab,DTT redox prof
OC(COCc1ccccc1)CN1CCN(c2ccccc2)CC1 (configuration not stated),.,.,/,90.3,.
CCOC(=O)C(=O)C1=C(N2CCOCC2)/C(=C\c2ccc(F)cc2)CC1,.,.,.,71,.
Cc1cc(C)cc(N2C(=O)CSC2c2ccccn2)c1 (configuration not stated),.,.,.,.,.
Cc1ccc(NC(=S)N(C)Cc2cn(C)c3ccccc23)cc1,.,.,.,63,.
Cc1ccc(NCc2ccccc2)cc1,58,.,.,.,.
CCC[n+]1c2ccccc2cc2ccccc21,61,.,/,/,/
c1ccc(CN2CCN(c3nc4ccccc4c4ccccc34)CC2)cc1,.,.,.,.,.
FC(F)(F)c1cnc(Sc2nc3nccc(-c4ccc(Cl)cc4)n3n2)c(Cl)c1,55,.,/,.,.
Cc1cccc(C(=O)NC(C(=O)Nc2nc(-c3ccccn3)cs2)C(C)C)c1 (configuration not stated),82,.,.,98,.
Cc1cccc(C)c1NC(=O)CN(C)C(=O)/C=C/c1cccs1,.,.,.,52,.
Cc1cc(NCc2ccccc2)c2ccccc2n1,.,.,.,/,/
Cc1ccc(OCC(O)CN2CCN(c3ccccc3)CC2)cc1 (configuration not stated),.,.,/,.,.
Cc1[nH]c2ccccc2c1C(=O)C(=O)N1CCCc2ccccc21,.,.,.,.,.
COc1ccccc1/C=N/NC(=O)Cn1cnc([N+](=O)[O-])n1,.,.,.,.,.
COC(=O)c1cc(S(=O)(=O)C(C)C)c(S(C)=O)s1 (configuration not stated),.,.,.,/,/
O=C(/C=C/c1ccccc1)Nc1ccc(Cl)cn1,.,.,.,.,.
Cn1c(N)c(S(=O)(=O)NCc2ccc(Cl)cc2)c(=O)n(C)c1=O,.,.,.,.,.
O=S(=O)(Nc1ccc(-c2csc(-c3ccccc3)n2)cc1)c1ccc(F)cc1,67.6,.,.,.,.
CCCSc1cc(NCCOC(C)=O)c([N+](=O)[O-])c2nonc12,.,.,.,67,.
O=C(/C=C/c1ccc(Cl)cc1)NCCSc1ccccc1,.,.,/,.,.
Cc1ccc(S(=O)(=O)NCC(=O)OCc2nnc(-c3ccccc3)o2)cc1,.,.,?,/,/
CCN1CCCn2c1nc1c2c(=O)n(C)c(=O)n1C,.,.,.,58.7,.
Cc1ccc(-n2c3c(c(=O)[nH]c2=O)C(NS(=O)(=O)c2ccc(C)cc2)(C(F)(F)F)C(=O)N3)cc1 (configuration not stated),.,.,/,.,.
CC(C)C[C@@H](CNC(=O)OC(C)(C)C)NC(=O)c1nc[nH]c1C(=O)N[C@@H](CC(C)C)C(=O)CNC[C@H](CC(C)C)NC(=O)c1nc[nH]c1C(=O)N[C@@H](Cc1c[nH]c2ccccc12)C(=O)OC(C)(C)C,/,.,/,/,/
CC1CCCC(NC(=O)COC(=O)[C@@H](NC(=O)c2ccc(F)cc2)C(C)C)C1C (some centres not stated),/,.,/,/,/
SMILES,T cruzi inh,MPTP block,Lipid droplet,L major viab,DTT redox prof
CSc1nn2c(C(F)(F)F)cc(C(F)(F)F)nc2c1C(N)=O,.,.,.,/,/
COc1ccc(C2C3=C(CC(C)(C)CC3=O)Oc3ncn(Cc4ccccc4)c(=N)c32)cc1 (configuration not stated),.,.,/,63,.
Oc1c(C(Nc2nccs2)c2ccc(C(F)(F)F)cc2)ccc2cccnc12 (configuration not stated),.,.,.,99.9,.
CCOC(=O)c1sc2ccccc2c1OC(=O)c1ccccc1,.,.,.,.,.
Nc1c(S(=O)(=O)c2cc(Cl)ccc2Cl)c2nc3ccccc3nc2n1CCN1CCOCC1,.,.,.,80,.
COCC(C)N1CCC(n2nccc2NC(=O)CCCc2ccccc2)CC1 (configuration not stated),.,.,.,/,/
CC1CCN(CCCNC(=O)c2cc3sccc3n2C)CC1,.,.,/,92,.
CCCCCC(=O)Nc1nc(C)c(-c2csc(Nc3cc(Cl)ccc3OC)n2)s1,.,.,/,62,.
COC(=O)CN(c1cc(Cl)ccc1OC)S(=O)(=O)c1ccc(C)cc1,.,.,.,/,/
CSCCC(NS(=O)(=O)c1ccc(Cl)cc1)C(=O)OCc1cccc(Cl)c1 (configuration not stated),.,.,.,97,.
CC(NC(=O)Cc1ccc(NS(=O)(=O)c2cccc(C(F)(F)F)c2)cc1)c1ccccn1 (configuration not stated),.,.,.,/,/
COc1cc(Br)cc(CN2CCN(C/C=C/c3ccccc3)CC2)c1O,.,.,/,88,.
COc1ccccc1/C=C1\CCCC2=C1Nc1nnnn1C2c1ccccc1OC (configuration not stated),/,.,.,79,.
COc1cc(CN2C[C@@H](CO)O[C@@H](n3cnc4c(NC5CCCC5)ncnc43)C2)cc(OC)c1OC,/,.,/,/,/
Cc1ccc(-n2ncc(Br)c(Br)c2=O)cc1,75,.,.,100,.
O=C(CCN1CCN(C/C=C/c2ccccc2)CC1)Nc1ccc(Cl)cc1,.,.,.,76,.
Cc1cc(N/N=C/c2ccc([N+](=O)[O-])o2)nc2ccccc12,.,.,.,83,.
Cc1ccc(S(=O)(=O)/C(=C/Cl)NC(=O)c2ccccc2)cc1,.,.,.,99,.
Cc1cccc2c(N=Nc3ccc(S(=O)(=O)Nc4ccc(Cl)cc4)cc3[N+](=O)[O-])c(O)[nH]c12,.,.,.,53,.
Cc1ccccc1Nc1nnc(SCC(=O)NC(=O)Nc2ccc3c(c2)OCCO3)s1,.,/,.,60,.
CN(C)C(CNC(=O)c1cccc(C(F)(F)F)c1)c1ccco1 (configuration not stated),.,.,.,/,/
CN1c2ccccc2Sc2cc(N)ccc21,71,.,.,/,/
CCOC(=O)Cc1cc(-c2ccc(OC)cc2)nc2ccc3ccccc3c12,.,.,.,99,.
COc1cccc(CNC(=O)C(NS(=O)(=O)c2ccc3c(c2)CCN3C(C)=O)C(C)C)c1 (configuration not stated),.,.,.,/,/
Cc1ccc(CN2C3CCCC2CC(NC(=O)c2ccc(C)cc2)C3)cc1 (configuration not stated),.,.,.,81,.
Cc1nnc(SC(C)C(=O)NC2CCCCC2C)s1 (configuration not stated),.,.,/,/,/
COc1ccc(N(C(=O)CCl)C(C(=O)NC2CCCCC2)c2cccnc2)cc1 (configuration not stated),.,.,?,98,.
CC(=O)OC[C@H]1O[C@@H](Oc2cc(O)cc3oc(-c4ccc(O)cc4)cc(=O)c23)[C@H](O[C@@H]2O[C@@H](C)[C@H](O)[C@@H](O)[C@H]2O)[C@@H](O)[C@@H]1O,/,.,/,/,/
CC(C)(C)C(=O)Nc1nnc(CSCc2ccccc2F)s1,.,.,.,100,.
CCOC(=O)N1CCN(S(=O)(=O)c2c(C)nc3scc(C)n3c2=O)CC1,.,.,.,/,/
